Data published in ChEMBL document CHEMBL1143412, “RSV604, a novel inhibitor of respiratory syncytial virus replication” (Antimicrob Agents Chemother, 2007).
Calls of active or inactive are those of the source. The rule behind the calls is not given here.

Tests used:
[1] = tested on: Respiratory syncytial virus; assay: Drug resistance, ratio of EC50 for plaque picked A-33903-resistant RSV RSS from passage 2 to EC50 for DMSO-passaged wild type RSV RSS; assay type: functional
[2] = Therapeutic index, CC50 for human Hep2 cells to EC50 for RSV RSS; assay type: cell-based, HEp-2; conditions: read-out: Ratio CC50/EC50
Outline: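 Ratio of CC50 from uninfected HEp-2 XTT control plates to EC50 from RSV RSS-infected XTT plates, both read after 6 days.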

[3] = tested on: Respiratory syncytial virus; assay: Antiviral activity against RSV RSS infected human Hep2 cells after 5 days by plaque reduction assay; assay type: functional, organism-based; conditions: HEp-2, 120 h
Outline: (§1)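 HEp-2 monolayers in six-well plates infected with 0.2 ml of 500 PFU/ml virus. After 2 h, overlaid with DMEM, 2% FBS, 0.6% agarose plus compound dilution series. Incubated 5 days, formaldehyde-fixed, plaques stained with methylene blue or immunostained and counted. Activity expressed as percent of plaques in untreated infected wells.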

[4] = Cytotoxicity against RSV RSS infected human Hep2 cells after 6 days by XTT assay; assay type: cell-based, HEp-2
[5] = tested on: Respiratory syncytial virus; assay: Antiviral activity against DMSO-passaged wild type RSV RSS infected human Hep2 cells by plaque reduction assay; assay type: functional, organism-based; conditions: HEp-2; outline: as §1
[6] = tested on: Respiratory syncytial virus; assay: Antiviral activity against RSV RSS infected human Hep2 cells assessed as reduction of viral antigen synthesis after 3 days by ELISA; assay type: functional, organism-based; conditions: HEp-2, 72 h
Outline: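 HEp-2 cells seeded at 5 × 10³ per well in DMEM/10% FBS for 24 h, infected with RSV RSS at MOI about 0.02, serial compound dilutions for 3 days. Cells fixed and permeabilised in methanol-acetone, blocked in milk-Tween. Probed with mouse anti-RSV monoclonal then HRP anti-mouse. Developed with o-phenylenediamine/H2O2, absorbance […].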

[7] = tested on: Respiratory syncytial virus; assay: Antiviral activity against RSV B infected human Hep2 cells after 5 days by plaque reduction assay; assay type: functional, organism-based; conditions: HEp-2, 120 h; outline: as §1
[8] = tested on: Respiratory syncytial virus; assay: Antiviral activity against RSV Long infected human Hep2 cells after 5 days by plaque reduction assay; assay type: functional, organism-based; conditions: HEp-2, 120 h; outline: as §1
[9] = tested on: Respiratory syncytial virus; assay: Antiviral activity against RSV RSS infected human Hep2 cells assessed as inhibition of virus-induced cell death after 6 days by XTT assay; assay type: functional, organism-based; conditions: HEp-2, 144 h
Outline: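 HEp-2 cells seeded at 4 × 10³ per well in DMEM with 10% FBS, infected next day with RSV RSS dosed to give about 80% cytopathic effect by day 6. Serial compound dilutions (top 10 μM, 0.5% DMSO) present throughout. Viability read by XTT reduction after 6 days. EC50 taken as 50% reduction in virus-induced cell death.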

[10] = tested on: Respiratory syncytial virus; assay: Antiviral activity against plaque picked A-33903-resistant RSV RSS from passage 2 in human Hep2 cells by plaque reduction assay; assay type: functional, organism-based; conditions: HEp-2; outline: as §1
[11] = tested on: Respiratory syncytial virus; assay: Antiviral activity against RSV A2 infected human Hep2 cells after 5 days by plaque reduction assay; assay type: functional, organism-based; conditions: A2, HEp-2, 120 h; outline: as §1
[12] = tested on: Respiratory syncytial virus; assay: Antiviral activity against RSV RSS M2 mutant infected human Hep2 cells after 5 days by plaque reduction assay; assay type: functional, organism-based; conditions: HEp-2, 120 h; outline: as §1
[13] = tested on: Respiratory syncytial virus; assay: Drug resistance, ratio of EC50 for RSV RSS with N protein N105D mutation to EC50 for wild type RSV RSS; assay type: functional
[14] = tested on: Respiratory syncytial virus; assay: Drug resistance, ratio of EC50 for RSV RSS with N protein L139I mutation to EC50 for wild type RSV RSS; assay type: functional
[15] = Cytotoxicity against recombinant RSV expressing GFP infected HAE cells at 20 uM for 7 days; assay type: cell-based; conditions: human, 168 h
Outline: (§2)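 Differentiated human airway epithelial cultures exposed to 20 μM compound for 7 days. Scored for gross cytotoxicity, leakage of basolateral fluid to the apical surface, and cilium beat frequency.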

[16] = tested on: Respiratory syncytial virus; assay: Antiviral activity against RSV infected human Hep2 cells assessed as reduction of plaque formation pretreated 2 hrs before viral infection; assay type: functional, organism-based; conditions: HEp-2
Outline: (§3)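 Plaque reduction in HEp-2 cells with compound added either 2 h before infection or 6 h after. Duplicate wells per dilution. Percent plaque reduction calculated against compound-free infected wells. Four independent experiments.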

[17] = tested on: Respiratory syncytial virus; assay: Antiviral activity against recombinant RSV expressing GFP infected HAE cells assessed as lack of viral replication-dependent green fluorescence level at 20 uM by fluorescence microscopy; assay type: functional, organism-based
[18] = tested on: Pneumonia virus of mice 15; assay: Antiviral activity against Pneumonia virus of mice 15 infected human Hep2 cells after 5 days by plaque reduction assay; assay type: functional, organism-based; conditions: murine pneumonia virus, HEp-2, 120 h; outline: as §1
[19] = tested on: Respiratory syncytial virus; assay: Antiviral activity against 0.02 MOI RSV RSS infected human Hep2 cells assessed as inhibition of virus-induced cell death after 6 days by XTT assay; assay type: functional, organism-based; conditions: HEp-2, 144 h
[20] = tested on: Respiratory syncytial virus; assay: Drug resistance, ratio of EC50 for plaque picked RSV604-resistant RSV RSS from passage 2 to EC50 for DMSO-passaged wild type RSV RSS; assay type: functional
Bovine orthopneumovirus = assay: Antiviral activity against bovine RSV snook infected human Hep2 cells after 5 days by plaque reduction assay; assay type: functional, organism-based, Bovine respiratory syncytial virus; conditions: HEp-2, 120 h; outline: as §1
[21] = tested on: Respiratory syncytial virus; assay: Antiviral activity against RSV B isolates infected human Hep2 cells after 5 days by plaque reduction assay; assay type: functional, organism-based; conditions: HEp-2, 120 h; outline: as §1
Metapneumovirus = assay: Antiviral activity against human Metapneumovirus infected human Hep2 cells after 5 days by plaque reduction assay; assay type: functional, organism-based; conditions: HEp-2, 120 h; outline: as §1
Human respirovirus 3 = assay: Antiviral activity against Parainfluenza virus type 3 infected human Hep2 cells after 5 days by plaque reduction assay; assay type: functional, organism-based; conditions: Human respirovirus 3, HEp-2, 120 h; outline: as §1
[22] = tested on: Respiratory syncytial virus; assay: Antiviral activity against RSV infected human Hep2 cells assessed as reduction of plaque formation treated 6 hrs after viral infection; assay type: functional, organism-based; conditions: HEp-2; outline: as §3
[23] = tested on: Respiratory syncytial virus; assay: Antiviral activity against recombinant RSV expressing GFP infected HAE cells assessed as inhibition of viral replication at 1 uM by fluorescence microscopy; assay type: functional, organism-based
[24] = tested on: Respiratory syncytial virus; assay: Antiviral activity against recombinant RSV expressing GFP infected HAE cells assessed as lack of viral replication-dependent green fluorescence level at 2 uM by fluorescence microscopy; assay type: functional, organism-based
[25] = tested on: Respiratory syncytial virus; assay: Antiviral activity against RSV A isolates infected human Hep2 cells after 5 days by plaque reduction assay; assay type: functional, organism-based; conditions: HEp-2, 120 h; outline: as §1
[26] = tested on: Respiratory syncytial virus; assay: Antiviral activity against plaque picked RSV604-resistant RSV RSS from passage 2 in human Hep2 cells by plaque reduction assay; assay type: functional, organism-based; conditions: HEp-2; outline: as §1
[27] = tested on: Respiratory syncytial virus; assay: Antiviral activity against recombinant RSV expressing GFP infected HAE cells assessed as lack of viral replication-dependent green fluorescence level at 10 uM by fluorescence microscopy; assay type: functional, organism-based
[28] = tested on: Respiratory syncytial virus; assay: Antiviral activity against RSV RSS with N protein I129L plus L139I mutant mutation in human Hep2 cells after 5 days by plaque reduction assay; assay type: functional, organism-based; conditions: HEp-2, 120 h; outline: as §1
[29] = tested on: Respiratory syncytial virus; assay: Antiviral activity against RSV RSS with N protein L139I mutation in human Hep2 cells after 5 days by plaque reduction assay; assay type: functional, organism-based; conditions: HEp-2, 120 h; outline: as §1
[30] = tested on: Respiratory syncytial virus; assay: Antiviral activity against recombinant RSV expressing GFP infected HAE cells assessed as inhibition of viral replication at 20 uM by fluorescence microscopy; assay type: functional, organism-based
[31] = tested on: Respiratory syncytial virus; assay: Antiviral activity against RSV RSS with N protein N105D mutation in human Hep2 cells after 5 days by plaque reduction assay; assay type: functional, organism-based; conditions: HEp-2, 120 h; outline: as §1
[32] = tested on: Respiratory syncytial virus; assay: Drug resistance, ratio of EC50 for RSV RSS with N protein I129L plus L139I mutant mutation to EC50 for wild type RSV RSS; assay type: functional
[33] = tested on: Respiratory syncytial virus; assay: Antiviral activity against recombinant RSV expressing GFP infected HAE cells assessed as inhibition of viral replication at 10 uM by fluorescence microscopy; assay type: functional, organism-based
Human respirovirus 1 = assay: Antiviral activity against Parainfluenza virus type 1 infected human Hep2 cells after 5 days by plaque reduction assay; assay type: functional, organism-based; conditions: Human respirovirus 1, HEp-2, 120 h; outline: as §1
[34] = tested on: Respiratory syncytial virus; assay: Antiviral activity against RSV RSS with N protein […] mutation in human Hep2 cells after 5 days by plaque reduction assay; assay type: functional, organism-based; conditions: HEp-2, 120 h; outline: as §1
[35] = tested on: Respiratory syncytial virus; assay: Antiviral activity against recombinant RSV expressing GFP infected HAE cells assessed as inhibition of viral replication at 2 uM by fluorescence microscopy; assay type: functional, organism-based
[36] = Toxicity in recombinant RSV expressing GFP infected HAE cells assessed as alteration of cilium beat frequency at 20 uM for 7 days; conditions: human, 168 h; outline: as §2
[37] = Toxicity in recombinant RSV expressing GFP infected HAE cells assessed as leakage of basolateral fluid to apical surface at 20 uM for 7 days; conditions: human, 168 h; outline: as §2
[38] = tested on: Respiratory syncytial virus; assay: Drug resistance, ratio of EC50 for RSV RSS M2 mutant to EC50 for wild type RSV RSS; assay type: functional
[39] = tested on: Respiratory syncytial virus; assay: Antiviral activity against 1.5 MOI RSV RSS infected human Hep2 cells assessed as inhibition of virus-induced cell death after 6 days by XTT assay; assay type: functional, organism-based; conditions: HEp-2, 144 h
[40] = Cytotoxicity against RSV RSS infected human Hep2 cells up to 50 uM after 6 days by XTT assay; assay type: cell-based; conditions: hep-2, 144 h
Outline: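 Uninfected cell-control plates run in parallel with the RSV XTT assay. HEp-2 cells at 4 × 10³ per well in DMEM/10% FBS, serial compound dilutions with 0.5% DMSO, 6 days. Viability by XTT. CC50 is the concentration giving 50% compound-induced cell death.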

## COc1cc([N+](=O)[O-])ccc1C(=O)N[C@H]1N=C(c2ccccc2)c2ccccc2NC1=O
[1]
  fold change (FC): 3.3
[2]
  selectivity ratio: > 55
[3]
  EC50: 800 nM
[4]
  CC50 at 144 h: > 50000 nM
[5]
  EC50: 400 nM
[6]
  EC50: 500 nM
[7]
  EC50: 230 nM
[8]
  EC50: 570 nM
[9]
  EC50: 900 nM
[10]
  EC50: 1300 nM

## COc1ccccc1C(=O)NC1N=C(c2ccccc2)c2ccccc2NC1=O (centres undefined)
[2]
  selectivity ratio: > 16
[3]
  EC50: 1400 nM
[4]
  CC50 at 144 h: > 50000 nM
[6]
  EC50: 1100 nM
[11]
  EC50: 1200 nM
[8]
  EC50: 1200 nM
[9]
  EC50: 3000 nM

## O=C(Nc1ccccc1F)N[C@H]1N=C(c2ccccc2)c2ccccc2NC1=O [RSV-604]
[12]
  EC50: 1140 nM
[13]
  fold change (FC): 5
[14]
  fold change (FC): 7
[15]
  Activity: Not Active
[16]
  Activity: Active
[17]
  Activity: Active
[18]
  EC50: > 50000 nM
[19]
  EC50: 1400 nM
[1]
  fold change (FC): 3.9
[20]
  fold change (FC): 50.7
Bovine orthopneumovirus
  EC50: 300 nM
[21]
  EC50: 800 nM
[2]
  selectivity ratio: > 58
Metapneumovirus
  EC50: > 50000 nM
Human respirovirus 3
  EC50: > 50000 nM
[22]
  Activity: Active
[3]
  EC50: 900 nM
[23]
  Activity: Active
[4]
  CC50 at 144 h: > 50000 nM
[24]
  Activity: Active
[25]
  EC50: 800 nM
[5]
  EC50: 600 nM
[26]
  EC50: 30400 nM
[6]
  EC50: 1700 nM
[27]
  Activity: Active
[28]
  EC50: > 20000 nM
[29]
  EC50: 6700 nM
[30]
  Activity: Active
[7]
  EC50: 600 nM
[31]
  EC50: 4780 nM
[32]
  fold change (FC): >20
[33]
  Activity: Active
Human respirovirus 1
  EC50: > 50000 nM
[11]
  EC50: 500 nM
[34]
  EC50: 6030 nM
[35]
  Activity: Active
[36]
  Activity: Not Active
[37]
  Activity: Not Active
[8]
  EC50: 800 nM
[38]
  fold change (FC): 1.2
[39]
  EC50: 2550 nM
[9]
  EC50: 860 nM
[10]
  EC50: 2700 nM

## CC(=O)NC1N=C(c2ccccc2)c2ccccc2NC1=O (centres undefined)
[1]
  fold change (FC): 3.1
[20]
  fold change (FC): >12.3
[2]
  selectivity ratio: > 5
[3]
  EC50: 9700 nM
[4]
  CC50 at 144 h: > 50000 nM
[40]
  Activity: Non-toxic
[5]
  EC50: 8100 nM
[26]
  EC50: > 100000 nM
[6]
  EC50: 10100 nM
[7]
  EC50: 3500 nM
[11]
  EC50: 15100 nM
[8]
  EC50: 7200 nM
[9]
  EC50: 9600 nM
[10]
  EC50: 27600 nM
